Data published in ChEMBL document CHEMBL1145451, “Discovery of isonicotinamide derived beta-secretase inhibitors: in vivo reduction of beta-amyloid” (J Med Chem, 2007).

How the values were obtained:
[1] = molecular target: T1, Beta-secretase 1 (Homo sapiens, UniProt P56817); experiment: Inhibition of BACE1 by ECL assay
[2] = tested on: Brain; experiment: Drug level in APP-YAC mouse brain at 25 mg/kg, iv; type: ADME, organism-based; design: dose 25 mg/kg, route intravenous; details: in vivo, read-out: Drug uptake
How it was run: (§1)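 Dose response: APP-YAC transgenic mice given i.v. bolus doses of 6.25, 12.5, 25 or 50 mg/kg; brain drug concentration determined 3.0 h post-dose.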

[3] = molecular target: T1, Beta-secretase 1; experiment: Inhibition of BACE1 assessed as effect on soluble APPbeta N-terminal fragment secretion in HEK293T cells; type: cell-based, HEK-293T
[4] = tested on: Rattus norvegicus; experiment: Plasma clearance in rat at 2 mg/kg, iv; type: ADME, organism-based; design: dose 2 mg/kg, route intravenous; details: in vivo
[5] = Oral bioavailability in rat; type: ADME, organism-based; details: in vivo
[6] = tested on: Brain; experiment: Drug level in APP-YAC mouse brain at 50 mg/kg, iv; type: ADME, organism-based; design: dose 50 mg/kg, route intravenous; details: in vivo, read-out: Drug uptake; how it was run: as §1
[7] = tested on: LLC-PK1; experiment: Ratio of permeability from basolateral to apical over apical to basolateral side in LLC-PK1 cells transfected with MDR1 by PGP assay; type: ADME, cell-based; details: human
[8] = Volume of distribution in rat at 2 mg/kg, iv; type: ADME, organism-based; design: dose 2 mg/kg, route intravenous; details: in vivo, read-out: Vdss
[9] = tested on: Mus musculus; experiment: Reduction of beta amyloid protein 40 level in transgenic APP-YAC mouse at 50 mg/kg, iv after 3 hrs relative to control; type: functional; design: scale not given: the % may be the effect or the level left
How it was run: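 APP-YAC mice (human WT APP on a yeast artificial chromosome) given i.v. bolus; brain Aβ40 measured at 0.5–4.5 h (time course, 50 mg/kg) and at 3.0 h across 6.25–50 mg/kg; reduction relative to vehicle-treated animals, Tukey-Kramer HSD statistics; γ-secretase inhibitor as positive control.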

[10] = Half life in rat at 2 mg/kg, iv; details: in vivo
[11] = Drug level in APP-YAC mouse brain at 50 mg/kg, iv after 4.5 hrs; type: ADME, organism-based; design: dose 50 mg/kg, route intravenous; details: read-out: Drug uptake
How it was run: (§2)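 Time course: transgenic mice expressing human WT APP from a yeast artificial chromosome given a 50 mg/kg i.v. bolus; brain drug concentration measured at 0.5, 1.5, 3 and 4.5 h post-dose.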

[12] = Ratio of drug level in APP-YAC mouse brain to IC50 for BACE1 in HEK293T cells; type: ADME, cell-based; details: hek-293t
[13] = Drug level in APP-YAC mouse brain at 50 mg/kg, iv after 0.5 hrs; type: ADME, organism-based; design: dose 50 mg/kg, route intravenous; details: read-out: Drug uptake; how it was run: as §2
[14] = Cmax in rat at 10 mg/kg, po; type: ADME, organism-based; design: dose 10 mg/kg, route oral; details: in vivo
[15] = Drug level in APP-YAC mouse brain at 20 mg/kg, iv after 30 mins; type: ADME, organism-based; design: dose 20 mg/kg, route intravenous; details: read-out: Drug uptake
How it was run: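 Brain penetration: brain concentration in mice measured 30 min after a 20 mg/kg i.v. dose, n of 3, reported in nM.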

T1 sequence (P56817 whole entry): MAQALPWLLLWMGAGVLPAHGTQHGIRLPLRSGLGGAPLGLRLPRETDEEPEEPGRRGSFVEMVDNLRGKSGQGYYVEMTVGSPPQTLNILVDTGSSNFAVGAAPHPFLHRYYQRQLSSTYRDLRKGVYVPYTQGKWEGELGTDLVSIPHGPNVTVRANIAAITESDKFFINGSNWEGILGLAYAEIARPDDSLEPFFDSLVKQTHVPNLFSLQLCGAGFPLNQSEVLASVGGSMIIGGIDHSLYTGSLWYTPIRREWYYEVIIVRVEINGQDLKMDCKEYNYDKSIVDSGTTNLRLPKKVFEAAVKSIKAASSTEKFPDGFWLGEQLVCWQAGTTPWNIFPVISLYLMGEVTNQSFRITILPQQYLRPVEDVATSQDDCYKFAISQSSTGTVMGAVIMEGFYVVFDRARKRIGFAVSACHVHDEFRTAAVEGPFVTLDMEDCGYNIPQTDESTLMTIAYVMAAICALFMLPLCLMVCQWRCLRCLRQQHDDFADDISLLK

Structure (SMILES)	IC50 [1] [nM]	IC50 [3] [nM]	Ratio [7]	Ratio [12]	concentration at 0.5 h [15] [nM]	also measured
CCCN(CC1CC1)c1cc(C(=O)N[C@H](CO)Cc2ccccc2)cc(N(C)S(=O)(=O)C(C)C)n1	350	> 20000	3.6	< 0.07	1400	–
CC(C)S(=O)(=O)N(C)c1cc(C(=O)N[C@H](CO)Cc2cc(F)cc(F)c2)cc(NC[C@H]2C[C@@H]2C)n1	14	> 20000	–	–	–	–
CC1CC1CN(C)c1cc(C(=O)N[C@@H](Cc2cc(F)cc(F)c2)[C@@H](N)CF)cc(N(C)S(=O)(=O)C(C)C)n1 (mixture of isomers)	–	–	–	–	3080	–
CC1CC1CNc1cc(C(=O)N[C@@H](Cc2ccccc2)[C@@H](N)CF)cc(N(C)S(=O)(=O)C(C)C)n1 (mixture of isomers)	–	–	–	–	560	–

The next lines start with results.

IC50 [1] [nM]	IC50 [3] [nM]	Ratio [7]	Ratio [12]	concentration at 0.5 h [15] [nM]	Structure (SMILES)	also measured
2	49	> 50	11.4	–	CC(C)S(=O)(=O)N(C)c1cc(C(=O)N[C@@H](Cc2ccccc2)[C@@H](N)CF)cc(NC[C@H]2C[C@@H]2C)n1	concentration [2]: 700 nM; clearance [4]: 45.8 mL/min/kg; bioavailability [5]: 13%; concentration [6]: 1900 nM; Vd [8]: 3.9 L/kg; Activity [9]: 34%; half-life [10]: 1.6 h; concentration at 4.5 h [11]: 700 nM; concentration at 0.5 h [13]: 5800 nM; Cmax [14]: 300 nM
1100	–	–	–	–	CN(c1cc(C(=O)N[C@H](CO)Cc2cc(F)cc(F)c2)cc(NCC2CC2)n1)S(C)(=O)=O	–
18	910	4.8	3.4	–	CC(C)S(=O)(=O)N(C)c1cc(C(=O)N[C@@H](Cc2ccccc2)[C@@H](N)CF)cc(N(C)C[C@H]2C[C@@H]2C)n1	clearance [4]: 59.1 mL/min/kg; bioavailability [5]: 8%; Vd [8]: 4.2 L/kg; Cmax [14]: 200 nM
